The text below walks through data of ChEMBL document CHEMBL4190364, “Design, synthesis and anti-HIV evaluation of novel diarylpyridine derivatives as potent HIV-1 NNRTIs” (Eur J Med Chem, 2017).

Series [1] has as its system Human immunodeficiency virus 2. Nature of the series: Antiviral activity against HIV2 ROD infected in human MT4 cells assessed as inhibition of virus-induced cytopathogenicity by measuring virus-induced syncytium formation by MTT assay. Type of series: functional, organism-based. The following applies: Human immunodeficiency virus 2, ISOLATE ROD. A digest of the protocol:
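MT-4 cells, exponentially growing, spun 5 min at 220 g and resuspended at 6×10^5 cells/mL. Infected with virus stock at 100-300 CCID₅₀ (HIV-1 IIIB or HIV-2 ROD). Serial fivefold compound dilutions were tested in triplicate wells. Viability was read by MTT after 5 days at 540 and 690 nm, using the median OD of three wells. EC₅₀ was taken as 50% inhibition of virus-induced syncytium formation.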
Background: Damage to the host cells serves as the signal in cytopathic effect assays.

In series [2] the test system is Human immunodeficiency virus 1. Nature of the series: Antiviral activity against HIV1 RES056 expressing reverse transcriptase K103N/Y181C double mutant infected in human MT4 cells assessed as inhibition of virus-induced cytopathogenicity by measuring virus-induced syncytium formation by MTT assay. In kind it is functional, organism-based. The following applies: Human immunodeficiency virus 1, RES056, MT4. The gist of the method: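 MT-4 cells (exponentially growing, spun 5 min at 220 g, resuspended at 6×10^5 cells/mL) infected with 100-300 CCID₅₀ virus; serial fivefold compound dilutions added at start, triplicate wells, mock-infected set in parallel. Viability read by MTT reduction at 540 and 690 nm after 5 days; median OD of three wells; EC₅₀ = concentration inhibiting virus-induced syncytium formation by 50%.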

The test system of series [3] is Human immunodeficiency virus 1. Nature of the series: Antiviral activity against HIV1 3B infected in human MT4 cells assessed as inhibition of virus-induced cytopathogenicity by measuring virus-induced syncytium formation by MTT assay. In kind it is functional, organism-based. The settings on record: Human immunodeficiency virus 1, 3B. A digest of the protocol: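 MT-4 cells, exponentially growing, spun 5 min at 220 g and resuspended at 6×10^5 cells/mL. Infected with virus stock at 100-300 CCID₅₀ (HIV-1 IIIB or HIV-2 ROD). Serial fivefold compound dilutions were tested in triplicate wells. Viability was read by MTT after 5 days at 540 and 690 nm, using the median OD of three wells.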

The nature of series [4]: Selectivity index, ratio of CC50 for mock-infected human MT4 cells to EC50 for antiviral activity against HIV1 3B infected in human MT4 cells. Type of series: toxicity, cell-based. The settings on record: mock-infected (CC50) and HIV1 3B infected (EC50). The gist of the method: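 SI is CC₅₀/EC₅₀. Both values come from parallel MTT readings on mock-infected and HIV-1 IIIB-infected (100-300 CCID₅₀) MT-4 cells, in triplicate wells with serial fivefold dilutions, read after 5 days.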

A short description of series [5]: Cytotoxicity in mock-infected human MT4 cells assessed as reduction in cell viability by MTT assay. Type of series: cell-based. The gist of the method: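 Mock-infected MT-4 cells were run in parallel with the infected series: 6×10^5 cells/mL, serial fivefold compound dilutions, triplicate wells. MTT viability was read 5 days later at 540/690 nm from the median OD of three wells. CC₅₀ is the concentration cutting OD540 of mock-infected controls by 50%.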
Background: Tetrazolium dyes change colour on reduction, which living cells bring about.

For series [6], the target named is Human immunodeficiency virus type 1 reverse transcriptase (Human immunodeficiency virus 1) (UniProt Q72547). Nature of the series: Potency index, ratio of IC50 for nevirapine to IC50 for test compound for inhibition of recombinant wild type HIV1 reverse transcriptase p66/p51 incubated for 40 mins using poly(rA) template and oligo(dT)16 primer by picogreen dye based spectrofluorometry.

Series [7] deals with Human immunodeficiency virus type 1 reverse transcriptase (Human immunodeficiency virus 1, UniProt Q72547). Nature of the series: Inhibition of recombinant wild type HIV1 reverse transcriptase p66/p51 assessed as reduction in biotin-dUTP incorporation incubated for 40 mins using poly(rA) template and oligo(dT)16 primer by picogreen dye based spectrofluorometry.
In series [8] the test system is Human immunodeficiency virus 1. Nature of the series: Potency index, ratio of EC50 for nevirapine to EC50 for test compound for antiviral activity against HIV1 3B infected in human MT4 cells by MTT assay. In kind it is functional.

pEC50, pIC50: −log10 of the molar value. Bounds are passed on as bounds.

For `Cc1cccc(C)c1Nc1cnc([N+](=O)[O-])c(Nc2ccc(C#N)cc2)c1`, the pEC50 (commonly the negative decadic logarithm of the EC50, by convention in mol/L) in series [1] is < 5.20; in series [2] it was < 5.20; in series [3], 5.97. For the same compound, in series [4], the selectivity ratio is 6. In series [5], the CC50 – broadly, the concentration that lowers cell viability or growth by half – was found to be 6.27 µM.

With `Cc1cc(Br)c(Oc2cnc(N)c(Nc3ccc(C#N)cc3)c2)c(Br)c1`, in series [6], the Ratio IC50 was found to be 45. The negative-log EC50 (pEC50) in series [1] was < 3.58; in series [2], < 3.58; in series [3], 7.15. Besides, in series [7], the pIC50 (as a rule, the IC50 on a negative log10 scale, so that one unit is a factor of ten) was 7.30. The selectivity ratio in series [4] was > 3800. Moreover, the CC50 in series [5] was > 264 µM.

Consider `Cc1cc(Br)cc(C)c1Oc1cnc([N+](=O)[O-])c(Nc2ccc(C#N)cc2)c1`, for which the negative logarithm of the EC50 (pEC50) is < 3.55 in series [1], < 3.55 in series [2] and 5.36 in series [3]. Further, the selectivity ratio in series [4] is > 64. For the same compound, the CC50 in series [5] is > 285 µM.

For the compound `Cc1cc(Cl)cc(C)c1Oc1cnc(N)c(Nc2ccc(C#N)cc2)c1`, the pEC50 in series [1] is < 4.46; in series [2] it was < 4.46; in series [3] it was 6.43. In addition, in series [7], the pIC50 is 6.51. Also, in series [4], the selectivity ratio stood at 95. Further, the CC50 in series [5] is 35.1 µM.

With `N#Cc1ccc(Nc2cc(Oc3c(Cl)cc(Cl)cc3Cl)cnc2[N+](=O)[O-])cc1`, the pEC50 in series [1] is < 3.54; in series [2] it was < 3.54; in series [3], 6.51. In addition, the selectivity ratio in series [4] was > 924. Also, the CC50 in series [5] is > 287 µM.

With `COc1cccc(OC)c1Oc1cnc(N)c(Nc2ccc(C#N)cc2)c1`, the pEC50 in series [1] was < 3.46; in series [2], < 3.46; in series [3], 4.45. Moreover, the pIC50 in series [7] was 3.84. Moreover, the selectivity ratio in series [4] was > 10. The CC50 in series [5] is > 345 µM.

With `Cc1cc(Cl)cc(C)c1Oc1cnc([N+](=O)[O-])c(Nc2ccc(C#N)cc2)c1`, the pEC50 in series [1] is < 3.50; in series [2] it was < 3.50; in series [3] it was 5.85. Also, the selectivity ratio in series [4] was > 171. The CC50 in series [5] was > 317 µM.

Take `O=C1Nc2ccc(Cl)cc2[C@@](C#CC2CC2)(C(F)(F)F)O1` [EFAVIRENZ]: the CC50 in series [5] is > 6.34 µM.

On to `Cc1cccc(C)c1Oc1cnc([N+](=O)[O-])c(Nc2ccc(C#N)cc2)c1`, for which the negative logarithm of the EC50 (pEC50) was < 3.46 in series [1], < 3.46 in series [2] and 5.69 in series [3]. In series [4], the selectivity ratio was > 171. The CC50 in series [5] is > 347 µM.

Take `Cc1cc(C#N)cc(C)c1Oc1cnc(N)c(Nc2ccc(C#N)cc2)c1`: the figures for the pEC50 in series [1], in series [2] and in series [3] were < 4.40, ≤ 4.94 and 7.15, respectively. Also, the pIC50 in series [7] is 6.77. The selectivity ratio in series [4] worked out at 577. Also, in series [5], the CC50 worked out at 39.5 µM.

In the case of `Cc1ccnc2c1NC(=O)c1cccnc1N2C1CC1` [NEVIRAPINE], the pEC50 in series [2] was < 4.82. Further, the CC50 in series [5] is > 15 µM.

With `Cc1cc(C#N)cc(C)c1Oc1cnc([N+](=O)[O-])c(Nc2ccc(C#N)cc2)c1`, the pEC50 is < 3.49 in series [1], < 3.49 in series [2] and 5.39 in series [3]. Also, the selectivity ratio in series [4] is > 79. Further, the CC50 in series [5] was > 324 µM.

As for `N#Cc1ccc(Nc2cc(Oc3c(Cl)cc(Cl)cc3Cl)cnc2N)cc1`, the pEC50 in series [1] is ≤ 4.24; in series [2], < 3.75; in series [3], 6.59. Further, in series [7], the pIC50 was 6.80. In addition, the selectivity ratio in series [4] turned out to be 680. Further, in series [5], the CC50 turned out to be 179 µM.

Turning to `COc1cccc(OC)c1Oc1cnc([N+](=O)[O-])c(Nc2ccc(C#N)cc2)c1`, the pEC50 in series [1] and in series [3] was < 3.50 each time. Moreover, the CC50 in series [5] was > 319 µM.

With `Cc1cc(C)c(Oc2cnc([N+](=O)[O-])c(Nc3ccc(C#N)cc3)c2)c(C)c1`, the pEC50 in series [1] was < 3.48; in series [2], < 3.48; in series [3], 6.54. Further, in series [4], the selectivity ratio is > 1160. For the same compound, in series [5], the CC50 is > 334 µM.

Regarding `N#Cc1ccc(Nc2cc(Oc3c(Br)cc(Br)cc3Br)cnc2[N+](=O)[O-])cc1`, the pEC50 in series [1] is < 3.66; in series [2], < 3.66; in series [3] it was 6.10. In addition, in series [4], the selectivity ratio was > 277. Further, in series [5], the CC50 was > 220 µM.

Turning to `Cc1cc(C)c(Oc2cnc(N)c(Nc3ccc(C#N)cc3)c2)c(C)c1`, the figures for the pEC50 in series [1], in series [2] and in series [3] were < 4.49, < 4.49 and 6.85, respectively. In series [7], the pIC50 was 7.05. In addition, the selectivity ratio in series [4] came out at 227. For the same compound, in series [5], the CC50 was 32.1 µM.

As for `Cc1cccc(C)c1Oc1cnc(N)c(Nc2ccc(C#N)cc2)c1`, the values for the pEC50 in series [1], in series [2] and in series [3] were < 3.42, < 3.42 and 6.22, respectively. In addition, the pIC50 in series [7] is 6.04. The selectivity ratio in series [4] was > 628. In addition, in series [5], the CC50 is > 378 µM.

Take `Cc1cc(Br)cc(C)c1Oc1cnc(N)c(Nc2ccc(C#N)cc2)c1`: the pEC50 in series [1] is < 4.57; in series [2] it was < 4.57; in series [3], 6.08. Moreover, the pIC50 in series [7] was 6.59. In addition, in series [4], the selectivity ratio was 32. Moreover, the CC50 in series [5] came to 26.7 µM.

With `Cc1cc(C)c(Nc2cnc([N+](=O)[O-])c(Nc3ccc(C#N)cc3)c2)c(C)c1`, the pEC50 in series [1] was < 3.78; in series [2], < 3.78; in series [3], 7.40. For the same compound, in series [8], the “Ratio EC50” value is recorded as 6. The pIC50 in series [7] was 6.19. Further, the selectivity ratio in series [4] was determined as 3960. Further, in series [5], the CC50 came out at 168 µM.

As for `N#Cc1ccc(Nc2cc(Oc3c(F)cc(F)cc3F)cnc2[N+](=O)[O-])cc1`, the pEC50 in series [1] is < 3.49; in series [2], < 3.49; in series [3] it was 6.00. Also, the selectivity ratio in series [4] was > 320. Further, in series [5], the CC50 is > 324 µM.

With `Cc1cc(C#N)cc(C)c1Oc1nc(Nc2ccc(C#N)cc2)nc(N)c1Br` [ETRAVIRINE], in series [5], the cytotoxic concentration (CC50) was > 4.59 µM.

For the compound `Cc1cc(Br)c(Oc2cnc([N+](=O)[O-])c(Nc3ccc(C#N)cc3)c2)c(Br)c1`, the figures for the pEC50 in series [1], in series [2] and in series [3] were < 4.07, < 4.07 and 7.30, respectively. Moreover, the pIC50 in series [7] is 6.55. For the same compound, in series [4], the selectivity ratio amounted to 1680. Further, the CC50 in series [5] came out at 84.3 µM.

With `Cc1cn([C@H]2C[C@H](N=[N+]=[N-])[C@@H](CO)O2)c(=O)[nH]c1=O` [ZIDOVUDINE], the pEC50 in series [3] is 8.22. Further, in series [4], the selectivity ratio is > 1290. Also, the CC50 in series [5] is > 7.48 µM.

For `N#Cc1ccc(Nc2cc(Oc3c(Br)cc(Br)cc3Br)cnc2N)cc1`, the pEC50 in series [1] is < 4.56; in series [2] it was < 4.56; in series [3], 6.30. The pIC50 in series [7] is 6.77. In series [4], the selectivity ratio came out at 55. For the same compound, the CC50 in series [5] is 27.7 µM.
